Screening results from PubChem.
Hits are enriched below; roughly 3.4% of the tested compounds scored in any of these assays.
E-sel inducer: E-selectin induction in HUVECs, primary screen, imaging, HUVEC, immunofluorescence imaging, single point; P16581; AID 686992, 2013; 260,000 compounds, 0.37% hits; activation, % at 7.58 µM; normalized: neutral wells 0, TNF-alpha wells 100;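 active = mean E-selectin-positive cell signal at least 10% of the positive control, reached in at least 60% of replicates, without over 20% cell loss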
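material = human umbilical vein endothelial cells (HUVEC), E-selectin induction | quantity = 3,000 cells/well | medium = EGM-2 growth medium on 0.1% gelatin-coated wells | technique = immunofluorescence imaging | read-out basis = % PE-positive cells | control set = TNF-alpha positive control, DMSO neutral control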
ERAP1 HTS inh: human ERAP1 aminopeptidase inhibitors, primary screen, biochemical, single point, plate reader; 340,000 compounds, 0.15% hits; Endoplasmic reticulum aminopeptidase 1 (Homo sapiens), Q9NZ08; recombinant ERAP1, Leu-AMC fluorescence, 60 min; inhibition, % at 10.7 µM;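 active = mean replicate inhibition of at least 30%, or all replicates individually reaching that 30% level; inactive = mean below 30% and not every replicate reaching it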;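 also: 0% = neutral control wells and 100% = L-leucinethiol positive control wells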
Target sequence (Q9NZ08 whole entry, looked up): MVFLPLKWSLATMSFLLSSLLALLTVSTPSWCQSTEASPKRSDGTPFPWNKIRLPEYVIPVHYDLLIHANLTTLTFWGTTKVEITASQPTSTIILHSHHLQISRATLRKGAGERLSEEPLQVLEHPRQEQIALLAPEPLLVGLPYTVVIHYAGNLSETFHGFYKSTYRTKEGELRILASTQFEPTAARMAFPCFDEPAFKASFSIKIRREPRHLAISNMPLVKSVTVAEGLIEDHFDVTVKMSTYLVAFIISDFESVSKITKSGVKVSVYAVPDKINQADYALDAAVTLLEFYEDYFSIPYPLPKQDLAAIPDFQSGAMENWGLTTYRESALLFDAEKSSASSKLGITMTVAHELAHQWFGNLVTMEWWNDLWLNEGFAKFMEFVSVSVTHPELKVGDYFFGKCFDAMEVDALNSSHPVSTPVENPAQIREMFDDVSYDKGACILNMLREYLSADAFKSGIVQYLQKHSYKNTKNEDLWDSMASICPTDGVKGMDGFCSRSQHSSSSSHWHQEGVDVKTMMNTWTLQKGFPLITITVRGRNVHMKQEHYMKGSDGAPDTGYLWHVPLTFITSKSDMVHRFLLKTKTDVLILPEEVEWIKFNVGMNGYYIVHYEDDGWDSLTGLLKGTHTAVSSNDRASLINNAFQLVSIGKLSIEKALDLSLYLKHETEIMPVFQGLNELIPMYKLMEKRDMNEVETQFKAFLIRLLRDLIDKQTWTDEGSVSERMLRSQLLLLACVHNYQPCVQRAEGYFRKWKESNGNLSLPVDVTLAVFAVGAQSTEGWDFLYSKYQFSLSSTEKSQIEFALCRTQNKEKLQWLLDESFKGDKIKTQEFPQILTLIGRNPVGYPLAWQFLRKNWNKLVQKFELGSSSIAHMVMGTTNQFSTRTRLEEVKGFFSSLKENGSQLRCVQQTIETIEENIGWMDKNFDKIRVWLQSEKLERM
rRNA inh HTS: reduced GFP signal of wild-type E. coli, primary screen, bacterial rRNA inhibitor project, GFP/RFP fluorescence, OD600, single point | 350,000 compounds, 1.6% hits | AID 720706, 2013 | E. coli WT GFP vs humanized-ribosome RFP mutants, 24 h; hits give low values; DMSO median 0, no signal -100 | GFP signal change (wild-type ribosome), % (concentration not given with the values);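 active = significant combined selectivity score with lowered wild-type GFP, culture density cut under 30%, mutant RFP and density less affected; inactive = any of these conditions unmet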
MLL AF4-AF9 inh: inhibitors of AF4 peptide binding to AF9, primary screen, biochemical, AlphaScreen, biotin-AF4 peptide, FLAG-AF9, single point | 350,000 compounds, 0.47% hits | AID 651704, 2012 | inhibition, % at 10 µM | Protein AF-9 (Homo sapiens), P42568;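 active = every replicate reaching a set inhibition limit, whatever the replicate mean, cut at about 25% in these data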;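 also: 0% = plate neutral control median and 100% = total signal loss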
SIRT5 inh: SIRT5 desuccinylase inhibitors, primary screen, biochemical, fluorescence imaging, single point, set 5; 330,000 compounds, 1.1% hits; AID 652115, 2013; inhibition, % at 15 µM; Purified SirT5, succinyl-peptide AMC, trypsin-coupled fluorescence; in the data active = inhibition above about 15%
S100A4 MyoIIA: inhibitors of S100A4-myosin IIA peptide binding, primary screen, biochemical, fluorescence polarization, TAMRA-MyoIIA peptide; Protein S100-A4 (Homo sapiens), P26447; inhibition, % at 10.7 µM; 360,000 compounds, 0.14% hits; AID 652163, 2013;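 active = mean inhibition of at least 70% across replicates, with every replicate also reaching that level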
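Assay system: human S100A4 monomer with TAMRA-labelled myosin IIA peptide / Buffer or medium: Calcium-containing HEPES buffer, pH 7.2 / Reagent: TAMRA-labelled myosin IIA heavy-chain peptide probe, 5 nM / Compound: one dose per compound / Timing: polarization read 5 min after assay mix addition, stable 5–60 min / Benchmarks: neutral control DMSO, positive control TFP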
An asterisk follows results filed as active; / = no result shown; ! = not active in a repeat.

SMILES	E-sel inducer	ERAP1 HTS inh	rRNA inh HTS	MLL AF4-AF9 inh	SIRT5 inh	S100A4 MyoIIA
Cc1ccsc1/C=N/NC(=S)NCCc1ccccc1	0.0	-2.3	-8.1	2.5	16.1*	-1.7
COc1ccc(S(=O)(=O)Nc2ccc3c(c2)C(=O)N([C@H](C)CO)C[C@H](C)[C@H](CN(C)C(=O)CCCN(C)C)OCCCC[C@H](C)O3)cc1	0.0	-3.0	1.3	3.1	-3.0	2.9
CC(C)C1CC(CCNCc2ccc3c(c2)OCO3)(c2ccccc2)CCO1 (centres undefined)	/	1.8	-24.4*	5.1	1.2	-2.0
Cc1ccc(Cl)cc1NC(=O)CCC(=O)O	2.5	45.2*	9.1	-3.3	-7.0	-5.0
COc1cc(/C=C/C(=O)OCC(=O)Nc2ccc(Cl)cn2)ccc1O	46.5*	0.7	8.8	0.7	-3.3	11.5
CCN(CC)Cc1c(C(=O)N/N=C/c2ccc(C)o2)nnn1-c1nonc1N	/	-2.1	7.6	1.7	84.6*	-2.7
CNC[C@@H]1Oc2c(NS(=O)(=O)c3ccc(C)cc3)cccc2C(=O)N([C@@H](C)CO)C[C@@H]1C	0.4	0.8	7.1	-2.3	7.6	0.6
COc1ccc2c3c(n(C)c2c1)[C@H](CO)N(C(=O)CN(C)C)CC31CCN(C(=O)C2CCC2)CC1	-0.4	-7.8	3.1	-0.8	/	-7.1
COc1ccc(C(=O)Nc2ccc(S(=O)(=O)Nc3nccc(C)n3)cc2)cc1	/	1.9	11.4	-1.6	-5.2	-3.9
C[n+]1cccc(C(=O)N/N=C/c2ccc3c(c2)OCO3)c1	0.3	45.6*	6.6	0.0	10.6	0.8
CC(C)NC(=O)Nc1ccc2c(c1)C(=O)N([C@@H](C)CO)C[C@@H](C)[C@H](CN(C)CC1CCCCC1)OCCCC[C@@H](C)O2	-0.1	-7.9	1.3	-6.6	4.3	12.3
C[C@@H]1CN([C@H](C)CO)C(=O)Cc2cc(NC(=O)CCN3CCOCC3)ccc2O[C@@H]1CN(C)C	/	-2.8	3.1	7.7	-1.3	-0.1
C[C@@H]1CN([C@@H](C)CO)C(=O)c2cc(NC(=O)C3CCCCC3)ccc2O[C@H]1CN(C)C(=O)Nc1ccccc1	0.2	2.9	-0.4	-11.8	-0.4	-0.5
O=C(NNc1ccc([N+](=O)[O-])cn1)Nc1ccc(N=Nc2ccccc2)cc1	0.2	2.5	-4.1*	-9.6	/	-2.5
CC(=O)Nc1ccc(NC(=O)c2sc(-c3ccccc3)nc2C)cc1	0.0	-3.3	10.7	-2.1	0.0	-4.2
O=C1C=CC(c2c[nH]c3ccccc23)CC1 (centres undefined)	0.0	-0.8	-13.7*	2.0	-1.1	-4.3
O=C(C[C@H]1CC[C@H]2[C@@H](COC[C@@H](O)CN2S(=O)(=O)c2ccccc2)O1)Nc1ccc(-c2ccccc2)cc1	0.8	1.9	-0.5	-4.0	17.8*	-0.5
C[C@@H]1CN([C@@H](C)CO)C(=O)Cc2cc(NC(=O)CCC(F)(F)F)ccc2O[C@H]1CN(C)Cc1ccc(Oc2ccccc2)cc1	16.9	/	-3.4	/	21.8*	/
CCOc1ccc(S(=O)(=O)Nc2ccc(S(=O)(=O)N3CCCCC3)cc2)cc1	/	1.7	-3.7	/	-0.1	3.1
COc1ccc(NC(=O)C2(C)Cc3c(-c4cccc(C(N)=O)c4)ccnc3O2)cc1OC (centres undefined)	-0.4	1.8	-1.0	0.6	0.9	-9.3
c1ccc2c(CSc3ncnc4nc[nH]c34)cccc2c1	-0.2	-2.7	-31.3*	-0.8	-4.7	-4.5
COc1ccc(CN(C)C[C@H]2Oc3c(NS(=O)(=O)c4ccc(OC)cc4)cccc3C(=O)N([C@@H](C)CO)C[C@H]2C)cc1	-0.4	0.4	-2.3	2.2	-3.0	-0.7
CCOc1ccc(OCC)c(NC(=O)CSc2nc3c(c(=O)n(C)c(=O)n3C)n2C(C)C)c1	/	0.7	-27.4*	3.5	-2.2	-21.8
CN(C)C(=O)c1cccc(-c2ccccc2[C@H]2[C@@H](C#N)N(C(=O)C3CC3)[C@@H]2CO)c1	0.0	0.3	3.3	-1.9	29.4*	5.1
Cc1ccc(S(=O)(=O)N(C)C[C@@H]2Oc3c(NS(=O)(=O)c4ccc(F)cc4)cccc3C(=O)N([C@H](C)CO)C[C@H]2C)cc1	-6.4	/	0.9	/	/	/
SMILES	E-sel inducer	ERAP1 HTS inh	rRNA inh HTS	MLL AF4-AF9 inh	SIRT5 inh	S100A4 MyoIIA
C/C=C/c1ccc([C@@H]2[C@@H](CO)N(Cc3cccc(F)c3)C23CN(C(C)=O)C3)cc1	0.3	-0.7	-0.3	2.4	1.3	2.8
C[C@@H]1CCCCO[C@H](CN(C)Cc2ccc(C(F)(F)F)cc2)[C@@H](C)CN([C@@H](C)CO)C(=O)c2cc(NS(=O)(=O)c3ccccc3)ccc2O1	0.1	-3.7	-12.5	1.3	19.8*	-15.1
CC(C)NC(=O)N1CCC(n2nccc2NC(=O)CCOc2ccccc2)CC1	-0.2	-0.1	9.9	-1.2	-2.8	2.8
Cn1cc(SCC(=O)NC2CCCC2)c2ccccc21	-1.2	1.0	6.9	-1.5	-1.0	87.3*
CC(C)NC(=O)N1CCCCN2[C@H](C1)[C@@H](c1ccc(C#CC3CC3)cc1)[C@@H]2CO	0.3	17.1	-0.4	-3.2	22.4*	-1.4
CN(C)CCN(C(=O)c1ccc2c(c1)CCCC2)c1nc2cc3c(cc2s1)OCCO3	0.9	-1.2	0.5	37.1*	5.5	0.5
CO[C@@H]1CN(C)C(=O)c2ccc(NC(=O)C3CCCC3)cc2OC[C@@H](C)N(Cc2nccs2)C[C@H]1C	0.3	0.6	-5.3	-1.0	-3.9	7.1
O=C(CN1C(=O)NC2(CCCc3ccccc32)C1=O)NC1CCCCC1 (centres undefined)	/	1.9	5.0	-1.9	15.8*	12.9
CN(C)C(=O)c1cccc(-c2ccc(C3[C@@H]4CN(C(=O)c5ccccn5)C[C@H]3N4)cc2)c1 (some centres undefined)	0.0	1.1	5.7	-4.2	21.8*!	-12.6
C[C@@H]1CN([C@H](C)CO)C(=O)Cc2cc(NC(=O)Cn3cnnn3)ccc2O[C@H]1CN(C)C(=O)Nc1ccc(C(F)(F)F)cc1	32.3*	0.5	-3.1	0.1	-3.6	-1.4
CC(C)CC#Cc1cnc2c(c1)C(=O)N([C@H](C)CO)C[C@H](C)[C@@H](CN(C)C(=O)C1CCOCC1)O2	-0.2	-0.9	-6.7	-2.0	-1.6	-2.1
C[C@@H]1CN([C@H](C)CO)C(=O)c2cc(C#CC3CC3)cnc2O[C@@H]1CN(C)C(=O)C1CCCCC1	0.2	/	-0.3	/	/	/
Cc1ccc(S(=O)(=O)N(C)C[C@@H]2OCCCC[C@@H](C)Oc3ccc(NS(C)(=O)=O)cc3C(=O)N([C@@H](C)CO)C[C@@H]2C)cc1	0.0	1.6	0.3	-0.1	5.2	88.3*
Cc1sc(NC(=O)c2ccco2)c(C(c2ccccc2)N2CCC(C)CC2)c1C (centres undefined)	-3.4	0.0	2.6	-8.8	18.3*	1.5
O=C(C[C@H]1CC[C@@H]2[C@H](COC[C@H](O)CN2C(=O)Nc2cc(Cl)cc(Cl)c2)O1)N1CCOCC1	0.1	-4.1	-51.5	0.2	-6.8	15.0
COc1ccc2c3c([nH]c2c1)[C@@H](CO)N(CC1CC1)CC31CN(S(=O)(=O)c2cccc(F)c2)C1	0.0	2.4	1.6	-4.3	0.3	-5.9
